Calls of active or inactive are those of the source. The rule behind the calls is not given here.
Assays:
[1] = Antioxidant activity assessed as trolox equivalent of AAPH radical scavenging activity at 10 uM measured every min for 90 mins by ORAC-FL assay; assay type: functional
Procedure, shortened: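 ORAC-FL in 75 mM phosphate buffer pH 7.4. Sample and fluorescein (150 nM final) preincubated 15 min at 37 °C, then AAPH (12 mM final) added. Fluorescence (ex 485/em 535 nm) read each minute for 90 min. Net AUC after blank subtraction, converted to Trolox equivalents from a Trolox curve (0.5–8, final; Trolox = 1). Duplicate wells, three independent assays.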

[2] = molecular target: Cholinesterase (Equus caballus) (UniProt P81908); assay: Inhibition of equine serum BChE at 100 uM using butyrylthiocholine iodide as substrate preincubated for 10 mins followed by substrate addition and measured for 10 mins by Ellman's method relative to control; conditions: time 20.0 min
Procedure, shortened: (§1)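 Ellman single-concentration screen in 50 mM Tris-HCl pH 8.0 with DTNB (6.8 mM stock) and 1% DMSO. Enzyme solution 0.4 U/mL AChE or 0.8 U/mL BChE. Compound and enzyme preincubated 10 min at 25 °C, then ATI (10 mM stock) or BTI (30 mM stock) added. A412 followed for 10 min, blank-subtracted, % inhibition versus no-compound control. Triplicate.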

[3] = molecular target: Acetylcholinesterase (Electrophorus electricus) (UniProt O42275); assay: Inhibition of electric eel AChE at 100 uM using acetylthiocholine iodide as substrate preincubated for 10 mins followed by substrate addition and measured for 10 mins by Ellman's method relative to control; conditions: time 20.0 min; procedure, shortened: as §1
THP-1 [4] = assay: Antiinflammatory activity in LPS-induced human THP-1 cells assessed as reduction in IL1beta release at 10 uM peincubated for 1 hr followed by LPS stimulation and measured after 24 hrs by EIA; assay type: functional, cell-based; conditions: time 25.0 hrs
Procedure, shortened: (§2)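 THP-1 cells grown in RPMI 1640 with 10% FCS, penicillin and streptomycin at 37 °C, 5% CO2, then plated overnight at 4×10⁴ cells/well. Test compound added 1 h before 100 ng/ml E. coli O111:B4 LPS; 24 h incubation. Untreated and LPS-only controls. […]; cytokine read by EIA at 450 nm against a standard curve. At least triplicate.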

Cholinesterase = Cholinesterase (Equus caballus, UniProt P81908); assay: Inhibition of equine serum BChE using butyrylthiocholine iodide as substrate preincubated for 10 mins followed by substrate addition and measured for 10 mins by Ellman's method
Procedure, shortened: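 BChE (0.8 U/mL solution) preincubated with inhibitor 10 min at 25 °C in Tris-HCl pH 8.0 with DTNB and 1% DMSO, then BTI (30 mM stock) added. A412 read over 10 min, blank-corrected. IC50 from log[inhibitor] versus % inhibition. Triplicate, mean ± SD.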

THP-1 [5] = assay: Antiinflammatory activity in LPS-induced human THP-1 cells assessed as reduction in TNFalpha release at 10 uM peincubated for 1 hr followed by LPS stimulation and measured after 24 hrs by EIA; assay type: functional, cell-based; conditions: time 25.0 hrs; procedure, shortened: as §2
THP-1 [6] = assay: Antiinflammatory activity in LPS-induced human THP-1 cells assessed as reduction in nitric oxide release at 10 uM peincubated for 1 hr followed by LPS stimulation and measured after 24 hrs by ELISA; assay type: functional, cell-based; conditions: time 25.0 hrs
Procedure, shortened: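 THP-1 cells plated overnight at 4×10⁴ cells/well, given test compound 1 h before 100 ng/ml LPS (E. coli O111:B4), then incubated 24 h. Cell-free supernatants stored at −20 °C, then NO measured by ELISA kit (sensitivity 1,12 […]) from a standard curve. Untreated cells as negative control, LPS-only as positive control. At least triplicate.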

THP-1 [7] = assay: Antiinflammatory activity in LPS-induced human THP-1 cells assessed as reduction in IL6 release at 10 uM peincubated for 1 hr followed by LPS stimulation and measured after 24 hrs by EIA; assay type: functional, cell-based; conditions: time 25.0 hrs; procedure, shortened: as §2
Acetylcholinesterase = Acetylcholinesterase (Electrophorus electricus, UniProt O42275); assay: Inhibition of electric eel AChE using acetylthiocholine iodide as substrate preincubated for 10 mins followed by substrate addition and measured for 10 mins by Ellman's method
[8] = molecular target: Amyloid-beta precursor protein (Homo sapiens) (UniProt P05067); assay: Inhibition of amyloid beta (1 to 42) (unknown origin) self-induced aggregation at 50 uM by Thioflavin T based fluorometric assay relative to control
Procedure, shortened: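 Thioflavin T fluorometric assay of Aβ1-42 self-aggregation, with inhibitor and Aβ42 both at 50 (equimolar). Samples dissolved in DMSO. Result given as % inhibition, mean of two independent experiments each run in triplicate.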

Chain of Acetylcholinesterase (Electrophorus electricus) (O42275 24-633 limits assumed): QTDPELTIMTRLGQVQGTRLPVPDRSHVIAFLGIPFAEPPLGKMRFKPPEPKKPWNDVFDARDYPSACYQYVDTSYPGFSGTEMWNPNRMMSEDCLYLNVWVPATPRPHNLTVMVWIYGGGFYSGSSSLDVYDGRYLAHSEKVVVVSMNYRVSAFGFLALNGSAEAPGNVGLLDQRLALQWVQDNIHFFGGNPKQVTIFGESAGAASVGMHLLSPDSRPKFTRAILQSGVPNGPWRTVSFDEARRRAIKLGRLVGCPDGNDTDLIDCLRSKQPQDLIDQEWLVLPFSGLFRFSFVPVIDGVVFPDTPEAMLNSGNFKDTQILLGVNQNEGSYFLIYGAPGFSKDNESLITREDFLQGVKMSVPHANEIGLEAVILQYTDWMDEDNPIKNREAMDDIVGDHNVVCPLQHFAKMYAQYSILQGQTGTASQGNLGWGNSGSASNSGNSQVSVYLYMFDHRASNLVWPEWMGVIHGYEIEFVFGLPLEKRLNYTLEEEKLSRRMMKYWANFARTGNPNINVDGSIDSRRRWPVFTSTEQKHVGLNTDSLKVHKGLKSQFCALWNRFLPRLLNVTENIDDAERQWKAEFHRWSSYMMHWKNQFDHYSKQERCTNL
Chain of Cholinesterase (Equus caballus) (P81908 whole entry): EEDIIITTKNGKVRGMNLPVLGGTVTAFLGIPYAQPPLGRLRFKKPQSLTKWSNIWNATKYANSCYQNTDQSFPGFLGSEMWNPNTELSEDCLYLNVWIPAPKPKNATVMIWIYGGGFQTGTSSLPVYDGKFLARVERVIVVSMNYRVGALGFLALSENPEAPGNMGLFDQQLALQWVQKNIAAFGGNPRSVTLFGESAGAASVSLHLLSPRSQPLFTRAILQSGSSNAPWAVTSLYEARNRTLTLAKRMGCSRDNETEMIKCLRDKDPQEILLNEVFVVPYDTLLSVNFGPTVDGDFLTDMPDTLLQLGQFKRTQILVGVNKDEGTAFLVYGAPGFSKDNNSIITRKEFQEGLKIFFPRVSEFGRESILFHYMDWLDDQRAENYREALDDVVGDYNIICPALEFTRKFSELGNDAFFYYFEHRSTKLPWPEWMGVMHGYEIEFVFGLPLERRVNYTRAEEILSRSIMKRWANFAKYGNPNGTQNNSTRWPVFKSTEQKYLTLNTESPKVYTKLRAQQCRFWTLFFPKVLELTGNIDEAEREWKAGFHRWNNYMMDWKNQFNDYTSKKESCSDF
Chain of Cholinesterase (P81908 whole entry): as above
Chain of Acetylcholinesterase (O42275 whole entry): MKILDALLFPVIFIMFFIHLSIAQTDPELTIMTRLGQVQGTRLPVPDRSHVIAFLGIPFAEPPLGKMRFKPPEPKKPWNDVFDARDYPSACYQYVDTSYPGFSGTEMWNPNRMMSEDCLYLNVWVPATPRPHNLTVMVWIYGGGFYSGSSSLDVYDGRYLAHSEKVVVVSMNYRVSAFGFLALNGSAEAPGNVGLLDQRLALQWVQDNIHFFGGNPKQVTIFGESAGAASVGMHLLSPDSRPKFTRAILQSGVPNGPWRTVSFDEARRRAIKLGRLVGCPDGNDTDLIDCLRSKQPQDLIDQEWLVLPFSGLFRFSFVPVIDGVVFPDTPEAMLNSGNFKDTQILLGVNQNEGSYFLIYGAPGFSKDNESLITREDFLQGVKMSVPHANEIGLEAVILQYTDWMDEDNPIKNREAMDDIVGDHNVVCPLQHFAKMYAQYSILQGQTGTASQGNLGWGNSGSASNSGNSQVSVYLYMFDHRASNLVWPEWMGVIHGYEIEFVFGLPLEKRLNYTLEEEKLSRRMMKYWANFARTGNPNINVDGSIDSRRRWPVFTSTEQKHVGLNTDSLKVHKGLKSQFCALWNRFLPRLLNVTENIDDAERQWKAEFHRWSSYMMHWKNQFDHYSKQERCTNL
Chain of Amyloid-beta precursor protein (Homo sapiens) (P05067 whole entry): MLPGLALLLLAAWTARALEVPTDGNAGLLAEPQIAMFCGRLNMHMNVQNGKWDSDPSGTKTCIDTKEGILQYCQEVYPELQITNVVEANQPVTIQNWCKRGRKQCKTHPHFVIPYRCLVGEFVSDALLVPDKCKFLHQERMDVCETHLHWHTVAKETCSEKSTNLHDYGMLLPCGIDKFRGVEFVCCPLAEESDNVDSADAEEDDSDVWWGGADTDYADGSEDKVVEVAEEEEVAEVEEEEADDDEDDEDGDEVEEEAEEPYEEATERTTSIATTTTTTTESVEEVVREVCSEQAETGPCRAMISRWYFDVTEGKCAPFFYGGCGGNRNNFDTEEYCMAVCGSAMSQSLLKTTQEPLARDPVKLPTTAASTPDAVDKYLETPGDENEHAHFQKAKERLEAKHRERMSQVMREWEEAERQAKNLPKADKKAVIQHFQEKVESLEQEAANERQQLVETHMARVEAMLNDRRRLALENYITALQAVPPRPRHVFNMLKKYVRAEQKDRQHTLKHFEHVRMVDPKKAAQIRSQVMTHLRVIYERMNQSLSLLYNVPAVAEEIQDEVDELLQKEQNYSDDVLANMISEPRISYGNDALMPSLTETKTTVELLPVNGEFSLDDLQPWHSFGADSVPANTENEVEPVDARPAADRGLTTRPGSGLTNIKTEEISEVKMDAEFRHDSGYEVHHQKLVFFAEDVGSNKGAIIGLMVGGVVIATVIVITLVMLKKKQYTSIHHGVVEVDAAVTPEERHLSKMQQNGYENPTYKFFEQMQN

| Compound | Activity [1] | inhibition [2] | inhibition [3] | Activity (THP-1 [4]) | IC50 (Cholinesterase) | Activity (THP-1 [5]) | Activity (THP-1 [6]) | Activity (THP-1 [7]) | IC50 (Acetylcholinesterase) | inhibition [8] |
| --- | --- | --- | --- | --- | --- | --- | --- | --- | --- | --- |
| COc1ccc(N2CCN(CCC(=O)Nc3ccc4c(c3)sc(=O)n4C)CC2)cc1 | 4.55 equiv | < 10% | 31% | – | – | – | – | – | – | – |
| Cn1c(=O)sc2cc(NC(=O)CCCN3CCC(c4ccccc4)CC3)ccc21 | 2.93 equiv | 90% | 32% | Active | 9.65 µM | Active | Active | Active | – | – |
| Cn1c(=O)oc2cc(NC(=O)CCN3CCN(Cc4ccc(C(F)(F)F)cc4)CC3)ccc21 | 3.96 equiv | < 10% | 35% | – | – | – | – | – | – | – |
| Cn1c(=O)oc2cc(NC(=O)CCN3CCN(c4ccc(C(F)(F)F)cc4)CC3)ccc21 | 3.9 equiv | < 10% | 35% | – | – | – | – | – | – | – |
| CN(CCC(=O)Nc1ccc2c(c1)oc(=O)n2C)Cc1ccccc1 | 4.3 equiv | 42% | 58% | – | – | – | – | – | 52.4 µM | – |
| Cc1ccc(N2CCN(CCC(=O)Nc3ccc4c(c3)sc(=O)n4C)CC2)cc1 | 4.31 equiv | < 10% | 35% | – | – | – | – | – | – | – |
| Cn1c(=O)sc2cc(NC(=O)CCN3CCN(c4ccc(C(F)(F)F)cc4)CC3)ccc21 | 4.1 equiv | < 10% | 36% | – | – | – | – | – | – | – |
| Cn1c(=O)sc2cc(NC(=O)CCN3CCN(c4ccccc4)CC3)ccc21 | 4.24 equiv | < 10% | 34% | – | – | – | – | – | – | – |
| Cn1c(=O)oc2cc(NC(=O)CCN3CCN(c4ccc(F)cc4)CC3)ccc21 | 3.85 equiv | < 10% | 35% | – | – | – | – | – | – | – |
| Cn1c(=O)sc2cc(NC(=O)CCN3CCN(c4ccc(F)cc4)CC3)ccc21 | 4.03 equiv | < 10% | 37% | – | – | – | – | – | – | – |
| CN(CCC(=O)Nc1ccc2c(c1)sc(=O)n2C)Cc1ccccc1 | 3.9 equiv | 70% | 63% | – | 42 µM | – | – | – | 49.5 µM | – |
| Cn1c(=O)oc2cc(NC(=O)CCCN3CCN(Cc4ccccc4)CC3)ccc21 | 3.97 equiv | < 10% | 94% | Active | – | Active | Active | Active | 6 µM | – |
| Cn1c(=O)oc2cc(NC(=O)CCN3CCN(Cc4ccc(F)cc4)CC3)ccc21 | 3.92 equiv | 21% | 66% | – | – | – | – | – | 16.1 µM | – |
| Cn1c(=O)oc2cc(NC(=O)CCN3CCN(c4ccc(Cl)cc4)CC3)ccc21 | 3.95 equiv | < 10% | 30% | – | – | – | – | – | – | – |
| Cn1c(=O)sc2cc(C(=O)CCN3CCC(c4ccccc4)CC3)ccc21 | 3.1 equiv | 79% | 81% | – | 14 µM | – | – | – | 4.32 µM | – |
| Cc1ccc(N2CCN(CCC(=O)Nc3ccc4c(c3)oc(=O)n4C)CC2)cc1 | 4.03 equiv | < 10% | 33% | – | – | – | – | – | – | – |
| Cn1c(=O)sc2cc(NC(=O)CCN3CCN(Cc4ccccc4)CC3)ccc21 | 4.08 equiv | < 10% | 92% | Active | – | Active | Active | Active | 2.34 µM | – |
| O=C(CCN1CCN(Cc2ccccc2)CC1)Nc1ccc2nc(-c3ccccc3)sc2c1 | 2.64 equiv | < 10% | < 10% | – | – | – | – | – | – | – |
| Cn1c(=O)sc2cc(NC(=O)CCN3CCN(Cc4ccc(F)cc4)CC3)ccc21 | 4.1 equiv | 52% | 74% | – | 37.6 µM | – | – | – | 7.09 µM | – |

| Compound | Activity [1] | inhibition [2] | inhibition [3] | Activity (THP-1 [4]) | IC50 (Cholinesterase) | Activity (THP-1 [5]) | Activity (THP-1 [6]) | Activity (THP-1 [7]) | IC50 (Acetylcholinesterase) | inhibition [8] |
| --- | --- | --- | --- | --- | --- | --- | --- | --- | --- | --- |
| Cn1c(=O)sc2cc(NC(=O)CCN3CCN(Cc4ccc(C(F)(F)F)cc4)CC3)ccc21 | 4.45 equiv | < 10% | 35% | – | – | – | – | – | – | – |
| Cn1c(=O)oc2cc(C(=O)CCN3CCN(Cc4ccccc4)CC3)ccc21 | 3.03 equiv | < 10% | 97% | Active | – | Active | Active | Active | 0.89 µM | – |
| Cn1c(=O)oc2cc(NC(=O)CCN3CCN(Cc4ccc(Cl)cc4)CC3)ccc21 | 4.19 equiv | < 10% | 40% | – | – | – | – | – | – | – |
| Cn1c(=O)sc2cc(NC(=O)CCCN3CCN(Cc4ccccc4)CC3)ccc21 | 3.91 equiv | < 10% | 93% | Active | – | Active | Active | Active | 1.96 µM | – |
| Cn1c(=O)oc2cc(NC(=O)CCN3CCC(Cc4ccccc4)CC3)ccc21 | 3.87 equiv | 47% | 64% | – | – | – | – | – | 24.6 µM | – |
| Cn1c(=O)sc2cc(NC(=O)CCCCN3CCN(Cc4ccccc4)CC3)ccc21 | 2.67 equiv | < 10% | 87% | – | – | – | – | – | 14 µM | – |
| O=C(CCN1CCN(Cc2ccccc2)CC1)Nc1ccc2nc(-c3ccccc3)oc2c1 | 2.68 equiv | < 10% | < 10% | – | – | – | – | – | – | – |
| COc1ccc(CN2CCN(CCC(=O)Nc3ccc4c(c3)sc(=O)n4C)CC2)cc1 | 4.28 equiv | < 10% | 39% | – | – | – | – | – | – | – |
| Cn1c(=O)oc2cc(NC(=O)CCCCN3CCN(Cc4ccccc4)CC3)ccc21 | 2.63 equiv | < 10% | 82% | – | – | – | – | – | 30.9 µM | – |
| Cn1c(=O)oc2cc(NC(=O)CCN3CCN(Cc4ccccc4)CC3)ccc21 | 3.78 equiv | 30% | 81% | Active | – | Active | Active | Active | 6.94 µM | – |
| Cn1c(=O)sc2cc(NC(=O)CCN3CCC(Cc4ccccc4)CC3)ccc21 | 4.01 equiv | 60% | 62% | – | 75.4 µM | – | – | – | 31.9 µM | – |
| COc1ccc(CN2CCN(CCC(=O)Nc3ccc4c(c3)oc(=O)n4C)CC2)cc1 | 4.2 equiv | < 10% | 38% | – | – | – | – | – | – | – |
| Cn1c(=O)oc2cc(NC(=O)CCN3CCN(c4ccccc4)CC3)ccc21 | 4.02 equiv | < 10% | 32% | – | – | – | – | – | – | – |
| Cn1c(=O)sc2cc(NC(=O)CCN3CCN(c4ccc(Cl)cc4)CC3)ccc21 | 4.43 equiv | < 10% | 32% | – | – | – | – | – | – | – |
| COc1ccc(N2CCN(CCC(=O)Nc3ccc4c(c3)oc(=O)n4C)CC2)cc1 | 4.28 equiv | < 10% | 29% | – | – | – | – | – | – | – |
| Cn1c(=O)sc2cc(NC(=O)CCN3CCN(Cc4ccc(Cl)cc4)CC3)ccc21 | 4.01 equiv | < 10% | 37% | – | – | – | – | – | – | – |
| O=S1(=O)OC(c2ccc(O)cc2)(c2ccc(O)cc2)c2ccccc21 | – | – | – | – | – | – | – | – | – | 32.2% |
| Cn1c(=O)oc2cc(NC(=O)CCN3CCC(c4ccccc4)CC3)ccc21 | 4.09 equiv | < 10% | 25% | – | – | – | – | – | – | – |
| Cn1c(=O)sc2cc(NC(=O)CCN3CCC(c4ccccc4)CC3)ccc21 | 4.31 equiv | 81% | 60% | – | 11.1 µM | – | – | – | 60.3 µM | – |

Source: ChEMBL document CHEMBL4706649, “Design, synthesis and biological evaluation of new benzoxazolone/benzothiazolone derivatives as multi-target agents against Alzheimer's disease” (Eur J Med Chem, 2021)
